The results in this text go back to PMC9064899 (The FEBS journal, 2021).

Substitutions are numbered along the chain they refer to.

One test concerns the target T1, UBIAD1 G177E (Homo sapiens, UniProt Q9Y5Z9, G177E).
T1 sequence (Q9Y5Z9 1-338 G177E): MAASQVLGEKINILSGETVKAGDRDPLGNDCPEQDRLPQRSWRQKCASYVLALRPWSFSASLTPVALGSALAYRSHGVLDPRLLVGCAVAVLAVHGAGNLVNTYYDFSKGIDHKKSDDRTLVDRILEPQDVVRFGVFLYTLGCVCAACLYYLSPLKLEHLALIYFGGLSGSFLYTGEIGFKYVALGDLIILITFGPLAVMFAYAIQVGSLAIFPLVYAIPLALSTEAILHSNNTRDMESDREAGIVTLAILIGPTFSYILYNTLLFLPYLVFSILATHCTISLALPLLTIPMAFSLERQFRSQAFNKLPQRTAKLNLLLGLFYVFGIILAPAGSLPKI
The test can be described thus: Cell-based UBIAD1 functional assay. In short, it runs like this:
(§1)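 Wild-type or mutant human UBIAD1 in pCI-neo was transiently transfected into Ubiad1-knockout FIXgla-PC/HEK293 cells (DMEM/F12, 10% FBS). […] After 24 h, carboxylated FIXgla-PC in the medium was measured by ELISA. Activity was normalized to wild type (100%), and EC50 came from a curve fit. Mean ± SD, n=3 independent experiments.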

The target of another test is T2, wild-type UBIAD1 (Homo sapiens, UniProt Q9Y5Z9).
T2 sequence (Q9Y5Z9 1-338): T1 sequence (Q9Y5Z9 1-338 G177E) with E177G
The test can be described thus: Cell-based UBIAD1 functional assay. In outline:
as §1

Take `CC1=CC(=O)c2ccccc2C1=O` [vitamin K3, menadione]: the values for the concentration giving a half-maximal response (EC50) on UBIAD1 G177E and at wild-type UBIAD1 were 3.7 ± 0.5 nM and 3.7 ± 0.4 nM, respectively. In addition, the “Vitamin K-dependent carboxylation Activity ± SD” value worked out at 117.1 ± 4.5% at UBIAD1 G177E (G177E, 1 μM vitamin K3) and 100 ± 2.4% at wild-type UBIAD1 (WT, 1 μM vitamin K3, WT normalized to 100%).
